From ChEMBL document CHEMBL1133118 (J Med Chem, 2000)
Each block holds one molecule with its values, some of them ahead of it.

Columns and labels:
[1] = target: T1, Adenosine receptor A3 (Homo sapiens, UniProt P0DMS8); assay: biochemical
T1 sequence (P0DMS8 whole entry): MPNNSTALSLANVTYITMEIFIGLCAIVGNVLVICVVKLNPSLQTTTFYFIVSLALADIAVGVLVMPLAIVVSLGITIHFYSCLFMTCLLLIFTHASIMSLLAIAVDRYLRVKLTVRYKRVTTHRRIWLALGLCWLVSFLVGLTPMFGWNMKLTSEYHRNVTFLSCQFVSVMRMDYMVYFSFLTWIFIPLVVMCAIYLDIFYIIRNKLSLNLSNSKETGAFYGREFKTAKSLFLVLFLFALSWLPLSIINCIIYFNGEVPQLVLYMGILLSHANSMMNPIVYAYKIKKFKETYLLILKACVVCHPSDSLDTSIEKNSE

[2] = target: T2, Adenosine receptor A2a (Homo sapiens, UniProt P29274); assay: Displacement of [3H]-SCH- 58261 from human adenosine A2A receptor expressed in CHO cells; range 850-1230; type: cell-based
[3] = target: Adenosine receptors; A2b & A3 (Homo sapiens) (UniProt P29275+P0DMS8); assay: Ratio of binding affinity of human A2B receptor to that of human A3 receptor; type: protein assay
In short: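 Ki ratio, n=3-6, 6–8 concentrations. A2B in HEK-293 membranes (20 μg): 40 nM [3H]DPCPX, 50 mM Tris HCl, 10 mM MgCl2, 1 mM EDTA, 0.1 mM benzamidine pH 7.4, 2 IU/mL adenosine deaminase, 60 min at 25 °C, nonspecific with 100 μM NECA. A3 in CHO membranes (50 μg): 1 nM [3H]MRE3008-F20, 120 min at 4 °C.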

[4] = target: T3, Adenosine receptor A1 (Homo sapiens, UniProt P30542); assay: Displacement of [3H]DPCPX from human adenosine A1 receptor expressed in CHO cells; range 254-356; type: cell-based
T3 sequence (P30542 whole entry): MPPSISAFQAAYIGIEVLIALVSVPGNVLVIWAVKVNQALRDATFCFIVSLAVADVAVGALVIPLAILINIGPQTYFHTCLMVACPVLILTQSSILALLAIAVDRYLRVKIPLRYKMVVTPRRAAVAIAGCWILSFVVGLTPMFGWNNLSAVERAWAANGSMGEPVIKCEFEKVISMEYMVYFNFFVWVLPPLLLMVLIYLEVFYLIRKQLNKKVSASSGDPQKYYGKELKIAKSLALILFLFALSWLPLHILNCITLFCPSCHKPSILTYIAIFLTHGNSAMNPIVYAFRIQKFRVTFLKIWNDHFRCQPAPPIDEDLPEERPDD

[5] = target: T4, Adenosine receptor A2b (Homo sapiens, UniProt P29275); assay: Displacement of [3H]-DPCPX from Adenosine A2b receptor expressed in […]; range 52-65; type: cell-based
T4 sequence (P29275 whole entry): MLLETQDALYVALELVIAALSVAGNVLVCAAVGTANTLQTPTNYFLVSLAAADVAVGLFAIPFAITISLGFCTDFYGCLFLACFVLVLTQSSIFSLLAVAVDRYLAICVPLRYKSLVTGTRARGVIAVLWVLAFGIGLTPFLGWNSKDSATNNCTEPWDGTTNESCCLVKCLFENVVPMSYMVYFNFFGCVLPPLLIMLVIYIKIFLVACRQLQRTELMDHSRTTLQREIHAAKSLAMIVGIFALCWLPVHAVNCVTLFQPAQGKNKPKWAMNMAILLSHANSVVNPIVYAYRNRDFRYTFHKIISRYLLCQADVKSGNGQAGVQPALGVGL

[6] = target: T5, Adenosine receptor A3 (Homo sapiens) (UniProt P0DMS8); conditions: CHO, 1 uM
T5 sequence (whole entry): T1 sequence (P0DMS8 whole entry)

[7] = target: Adenosine receptors; A1 & A3 (Homo sapiens) (UniProt P30542+P0DMS8); assay: Ratio of binding affinity of human A1 receptor to that of human A3 receptor; type: protein assay
In short: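 Ki ratio from displacement in CHO membranes, 6–8 concentrations, n=3-6, filtration counting. A1: 1 nM [3H]DPCPX, 50 μg protein, 120 min at 25 °C, nonspecific with 10 μM CHA. A3: 1 nM [3H]MRE3008-F20, 50 μg protein, Tris/10 mM MgCl2 pH 7.4, 120 min at 4 °C, nonspecific with 1 μM MRE3008-F20.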

[8] = target: T5, Adenosine receptor A3 (Homo sapiens); assay: Percentage of blockade by 1 uM of the inhibition by 100 nM IB-MECA-inhibited cAMP accumulation in CHO cells expressing human adenosine A3 receptor.; type: functional, cell-based
In short: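 CHO cells stably expressing human A3 receptor; membranes in 50 mM Tris HCl, 10 mM MgCl2, 1 mM EDTA pH 7.4 with 5 μM GTP, 0.5 mM […] and 2.0 IU/mL adenosine deaminase. Preincubated 10 min at 37 °C, then IB-MECA (100 nM) and/or antagonist with 1 mM ATP and 10 μM forskolin for 10 min. Boiled 2 min. cAMP read by [3H]cAMP competition with adrenal binding protein.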

[9] = target: T1, Adenosine receptor A3; assay: Displacement of [3H]MRE3008-F20 from human adenosine A3 receptor expressed in CHO cells; range 247-317; type: cell-based
[10] = target: T4, Adenosine receptor A2b; assay: Displacement of [3H]DPCPX from Adenosine A2b receptor expressed in […]; range 3.9-6.7; type: cell-based
[11] = target: T2, Adenosine receptor A2a; assay: biochemical
[12] = target: T4, Adenosine receptor A2b; assay: Displacement of [3H]DPCPX from Adenosine A2b receptor expressed in […]; range 1637-2582; type: cell-based
[13] = target: T5, Adenosine receptor A3 (Homo sapiens); conditions: CHO, 1 uM; remark: listed apart in the source
[14] = target: T3, Adenosine receptor A1; assay: Displacement of [3H]DPCPX from human adenosine A1 receptor expressed in CHO cells; range 179-317; type: cell-based
[15] = target: T1, Adenosine receptor A3; assay: biochemical; remark: listed apart in the source
[16] = target: T1, Adenosine receptor A3; assay: Inhibition of cAMP accumulation in CHO cells expressing human A3 adenosine receptor; type: functional, cell-based
[17] = target: T2, Adenosine receptor A2a; assay: Displacement of [3H]-SCH- 58261 from human adenosine A2A receptor expressed in CHO cells; range 218-283; type: cell-based
[18] = target: T4, Adenosine receptor A2b; assay: Tested for inhibitory activity against Adenosine A2b receptor by displacement of [3H]DPCPX expressed in […]; value ranges from 61-80; type: cell-based
[19] = target: T2, Adenosine receptor A2a; assay: Displacement of [3H]-SCH- 58261 from human adenosine A2A receptor expressed in CHO cells; range 267-453; type: cell-based
[20] = target: T3, Adenosine receptor A1; assay: Displacement of [3H]DPCPX from human adenosine A1 receptor expressed in CHO cells; range 170-358; type: cell-based
[21] = target: T4, Adenosine receptor A2b; assay: Displacement of [3H]DPCPX from Adenosine A2b receptor expressed in HEK-293 cells; range 934-1327
[22] = target: T1, Adenosine receptor A3; assay: biochemical; remark: listed apart in the source
[23] = target: T2, Adenosine receptor A2a; assay: Displacement of [3H]-SCH- 58261 from human adenosine A2A receptor expressed in CHO cells; range 1.4-2.1; type: cell-based
In short: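 CHO membranes expressing human A2A receptor (50 μg protein) in 50 mM Tris HCl, 10 mM MgCl2, pH 7.4, competed against [3H]SCH 58261. At least 6–8 test concentrations were used, with 60 min incubation at 25 °C. Nonspecific binding defined by 50 μM NECA; n=3-6.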

[24] = target: T3, Adenosine receptor A1; assay: Displacement of [3H]DPCPX from human adenosine A1 receptor expressed in CHO cells; range 11-17; type: cell-based
[25] = target: T1, Adenosine receptor A3; assay: biochemical; remark: listed apart in the source
[26] = target: T4, Adenosine receptor A2b; assay: Displacement of [3H]DPCPX from Adenosine A2b receptor expressed in HEK-293 cells; range 40-69

T2 sequence (P29274 whole entry): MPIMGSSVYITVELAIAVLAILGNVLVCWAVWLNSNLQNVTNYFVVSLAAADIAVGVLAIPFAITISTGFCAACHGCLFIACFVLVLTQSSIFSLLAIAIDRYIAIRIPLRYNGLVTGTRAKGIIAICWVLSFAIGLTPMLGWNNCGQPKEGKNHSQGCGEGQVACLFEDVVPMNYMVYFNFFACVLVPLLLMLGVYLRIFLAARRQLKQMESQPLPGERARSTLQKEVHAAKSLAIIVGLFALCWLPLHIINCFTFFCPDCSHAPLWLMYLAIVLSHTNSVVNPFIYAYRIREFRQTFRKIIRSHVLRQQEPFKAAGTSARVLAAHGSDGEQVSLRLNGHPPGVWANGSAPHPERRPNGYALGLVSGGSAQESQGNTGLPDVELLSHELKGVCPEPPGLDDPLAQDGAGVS

Ki [12]: 2060 nM
SMILES: CCCn1cc2c(nc(NC(=O)Nc3ccc(OC)cc3)n3nc(-c4ccco4)nc23)n1

Ratio [3]: 0.25
inhibition [8]: 3%
Ki [19]: 348 nM
Ki [20]: 247 nM
Ki [21]: 1110 nM
Ki [22]: 4480 nM
Ratio [7]: 0.06
SMILES: Nc1nc2nn(CCc3cc(Br)c(Br)cc3Br)cc2c2nc(-c3ccco3)nn12

Ratio [3]: 0.09
inhibition [8]: 15%
Ki [23]: 1.6 nM
Ki [24]: 14 nM
Ki [25]: 600 nM
Ki [26]: 53 nM
Ratio [7]: 0.02
SMILES: CCCCn1cc2c(nc(N)n3nc(-c4ccco4)nc23)n1

Further lines, the molecule ahead of its results:

SMILES: COc1ccc(NC(=O)Nc2nc3nn(CC=C(C)C)cc3c3nc(-c4ccco4)nn23)cc1
Ki [1]: 40 nM
Ki [2]: 1020 nM
Ratio [3]: 1.45
Ki [4]: 300 nM
Ki [5]: 58 nM
inhibition [6]: 42%
Ratio [7]: 7.5

SMILES: Nc1nc2nn(CCc3ccccc3)cc2c2nc(-c3ccco3)nn12
Ratio [3]: 0.0017
inhibition [8]: 28%
Ki [9]: 280 nM
Ki [10]: 5.1 nM
Ki [11]: 0.34 nM
Ratio [7]: 0.003

SMILES: O=C(Nc1cccc(Cl)c1)Nc1nc2n[nH]cc2c2nc(-c3ccco3)nn12
inhibition [13]: 88%
Ratio [3]: 140
Ki [14]: 238 nM
Ki [15]: 0.5 nM
IC50 [16]: 5.3 nM
Ki [17]: 248 nM
Ki [18]: 70 nM
Ratio [7]: 476
